From ChEMBL document CHEMBL1128681, “Studies on the monoamine oxidase (MAO)-catalyzed oxidation of phenyl-substituted 1-methyl-4-phenoxy-1,2,3,6-tetrahydropyridine derivatives: factors contributing to MAO-A and MAO-B selectivity” (J Med Chem, 1995) come the findings set out here.

Molecules are shown by their SMILES.

The nature of the assay: Selectivity coefficient as ratio of Kcat/Km for MAO-A and Kcat/Km for MAO-B. The essentials: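 Selectivity coefficient: MAO-A kcat/KM divided by MAO-B kcat/KM. Each value came from spectrophotometric initial-rate kinetics at 100–2000 μM substrate in 100 mM sodium phosphate pH 7.4, with 0.16 μM MAO-A or 0.08 μM MAO-B, and double-reciprocal plot analysis.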

Regarding `Cc1ccccc1OC1=CCN(C)CC1`, the Selectivity coefficient amounted to 1.4.

For the compound `Cc1cccc(OC2=CCN(C)CC2)c1`, the Selectivity coefficient was found to be 1.16.

With `CN1CC=C(Oc2ccc(Cl)cc2)CC1`, the Selectivity coefficient was found to be 2.15.

`COc1cccc(OC2=CCN(C)CC2)c1`: the Selectivity coefficient stood at 3.88.

Regarding `CN1CC=C(c2ccccc2)CC1`, the Selectivity coefficient is 0.03.

On to `COc1ccccc1OC1=CCN(C)CC1`, for which the Selectivity coefficient was 1.01.

As to `COc1ccc(OC2=CCN(C)CC2)cc1`, the Selectivity coefficient came out at 2.08.

As for `CN1CC=C(Cc2ccccc2)CC1`, the Selectivity coefficient amounted to 0.08.

In the case of `CN1CC=C(Oc2ccccc2-c2ccccc2)CC1`, the Selectivity coefficient is 4.35.

With `CN1CC=C(Oc2cccc([N+](=O)[O-])c2)CC1`, the Selectivity coefficient turned out to be 1.21.

As for `Cc1ccc(OC2=CCN(C)CC2)cc1`, the Selectivity coefficient worked out at 0.3.

Take `CN1CC=C(Oc2ccccc2Cl)CC1`: the Selectivity coefficient came to 2.99.

For `CN1CC=C(Oc2ccccc2[N+](=O)[O-])CC1`, the Selectivity coefficient stood at 1.7.

Take `CN1CC=C(Oc2ccc([N+](=O)[O-])cc2)CC1`: the Selectivity coefficient came out at 2.53.

Regarding `CN1CC=C(Oc2cccc(-c3ccccc3)c2)CC1`, the Selectivity coefficient is 8.74.

Take `CN1CC=C(Oc2ccccc2)CC1`: the Selectivity coefficient amounted to 0.57.

Turning to `CN1CC=C(Oc2cccc(Cl)c2)CC1`, the Selectivity coefficient was found to be 5.99.

For `CN1CC=C(Oc2ccc(-c3ccccc3)cc2)CC1`, the Selectivity coefficient amounted to 4.71.
